Several values for one entry are separate records, joined by “and”; a condition that tells them apart may be missing. Identical values can stand only once. Like-named read-outs stand apart in the source and are kept apart here. Blank lines part the entries; values can stand above or below the compound they belong to.
Legend:
[1] = Phase I DDI study with itraconazole: safety and tolerability; assay type: in vivo, human (healthy male volunteers); conditions: for Treatment-related AEs / Participants with any AE / Gastrointestinal disorders / General disorders and administration site conditions / Infections and infestations / Musculoskeletal and connective tissue disorders / Nervous system disorders / Vascular disorders: DDI + itraconazole study; for Participants with any AE: 16 participants per treatment; for Gastrointestinal disorders / General disorders and administration site conditions / Infections and infestations / Musculoskeletal and connective tissue disorders / Nervous system disorders / Vascular disorders: system organ class
Method in brief: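 Healthy males aged 18–50, BMI 18.5–29.9, received a single oral 25 mg test compound dose alone in period 1. In period 2 the same dose was given on day 4 of oral itraconazole, 200 mg QD on days 2–10. Washout was ≥16 days. Dosing followed a standardised breakfast, with 240 ml water. Safety was scored as frequency n (%) of AEs by system organ class, including physical exam findings, alongside labs, vital signs and 12-lead ECG.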

[2] = Phase I DDI study with rifampicin: safety and tolerability; assay type: in vivo, human (healthy male volunteers); conditions: for Participants with any AE: 16 participants per treatment
[3] = Phase I DDI study with rifampicin: plasma pharmacokinetics of BI 425809; assay type: in vivo, human (healthy male volunteers); conditions: for AUC(0-inf): AUC0-∞
[4] = doses up to 75 mg in healthy volunteers; cited from earlier work
human liver microsomes = assay: Turnover of BI 425809 in human liver microsomes; assay type: in vitro ADME; conditions: BI 425809 0.2, 2, 10 μM; up to 60 min
CYP3A = assay: BI 425809 metabolism by human hepatocytes; assay type: in vitro ADME; conditions: erythromycin 30 µM, all BI 425809 concentrations evaluated
[5] = Analyte stability in human plasma samples containing tripotassium EDTA; assay type: physicochemical; conditions: human plasma with tripotassium EDTA, -20 °C
CYP3A5 = CYP3A5 (Homo sapiens, UniProt P20815); assay: Metabolism of BI 425809 by recombinant CYP isoforms; assay type: in vitro ADME
[6] = tested on: cerebrospinal fluid glycine levels; conditions: multiple oral administrations, doses as low as 10 mg, dose-dependent; cited from earlier work
[7] = Phase I DDI study with itraconazole: plasma pharmacokinetics of BI 425809; assay type: in vivo, human (healthy male volunteers); conditions: for AUC(0-inf): AUC0-∞
CYP3A4 [8] = biological target: CYP3A4 (Homo sapiens, UniProt P08684); assay type: in vitro ADME; conditions: rCYP3A4, NADPH, up to 60 min
CYP3A4 [9] = conditions: human liver microsomes; CYP3A4 inhibitor ketoconazole
[10] = DDI + rifampicin study, system organ class
[11] = BI 425809 + rifampicin relative to BI 425809 alone
[12] = male, human, plasma, oral, 25 mg
[13] = male, human, plasma, oral, 25 mg, gMean, BI 425809 25 mg alone, N = 16
[14] = BI 425809 + itraconazole relative to BI 425809 alone

Sequence of CYP3A5 (P20815 whole entry, canonical isoform): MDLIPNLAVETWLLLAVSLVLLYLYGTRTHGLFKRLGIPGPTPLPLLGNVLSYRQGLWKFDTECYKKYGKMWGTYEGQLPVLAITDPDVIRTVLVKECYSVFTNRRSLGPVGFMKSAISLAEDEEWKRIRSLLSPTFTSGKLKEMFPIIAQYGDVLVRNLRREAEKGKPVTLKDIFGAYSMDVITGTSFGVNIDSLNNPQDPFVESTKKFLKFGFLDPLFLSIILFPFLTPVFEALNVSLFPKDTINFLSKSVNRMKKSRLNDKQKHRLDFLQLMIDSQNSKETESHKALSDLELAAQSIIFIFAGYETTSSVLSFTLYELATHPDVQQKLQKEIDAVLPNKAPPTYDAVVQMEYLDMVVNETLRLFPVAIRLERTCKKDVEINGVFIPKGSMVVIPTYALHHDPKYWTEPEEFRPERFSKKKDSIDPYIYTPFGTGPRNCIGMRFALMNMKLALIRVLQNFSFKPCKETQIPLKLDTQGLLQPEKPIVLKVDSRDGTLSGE
Sequence of CYP3A4 (Homo sapiens, UniProt P08684) (P08684 whole entry): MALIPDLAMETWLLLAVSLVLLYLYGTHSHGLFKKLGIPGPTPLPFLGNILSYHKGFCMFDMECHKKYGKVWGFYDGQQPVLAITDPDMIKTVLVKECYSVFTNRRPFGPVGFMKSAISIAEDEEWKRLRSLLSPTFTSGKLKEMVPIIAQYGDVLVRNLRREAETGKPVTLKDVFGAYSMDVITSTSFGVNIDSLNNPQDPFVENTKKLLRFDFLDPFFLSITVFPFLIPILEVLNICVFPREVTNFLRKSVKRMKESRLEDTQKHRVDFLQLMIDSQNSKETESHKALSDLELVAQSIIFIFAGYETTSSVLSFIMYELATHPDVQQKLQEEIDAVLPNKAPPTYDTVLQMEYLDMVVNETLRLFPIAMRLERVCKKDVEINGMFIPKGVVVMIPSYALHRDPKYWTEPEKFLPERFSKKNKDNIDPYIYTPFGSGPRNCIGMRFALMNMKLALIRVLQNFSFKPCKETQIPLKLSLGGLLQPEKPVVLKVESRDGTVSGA

Structure (SMILES): CCC(C)n1ncn(-c2ccc(N3CCN(c4ccc(OCC5COC(Cn6cncn6)(c6ccc(Cl)cc6Cl)O5)cc4)CC3)cc2)c1=O (stereo not shown) [Itraconazole, itraconazole, reference compound]
Treatment-related AEs [1]: 1 (6.3) n (%) | Participants with any AE [1]: 4 (25.0) n (%) | Gastrointestinal disorders [1]: 1 (6.3) n (%) | General disorders and administration site conditions [1]: 0 n (%) | Infections and infestations [1]: 2 (12.5) n (%) | Musculoskeletal and connective tissue disorders [1]: 1 (6.3) n (%) | Nervous system disorders [1]: 0 n (%) | Vascular disorders [1]: 0 n (%) | participants who reported ≥ 1 AE ([1]; DDI with itraconazole): 25% | participants with AE considered as drug-related by the investigator ([1]; DDI with itraconazole): 6.3%

Structure (SMILES): CO[C@H]1/C=C/O[C@@]2(C)Oc3c(C)c(O)c4c(O)c(c(/C=N/N5CCN(C)CC5)c(O)c4c3C2=O)NC(=O)/C(C)=C\C=C\[C@H](C)[C@H](O)[C@@H](C)[C@@H](O)[C@@H](C)[C@H](OC(C)=O)[C@@H]1C [Rifampicin, rifampicin, reference compound]
Participants with Severe AE ([2]; DDI + rifampicin study): 0 (0) n (%) | Treatment-related AEs ([2]; DDI + rifampicin study): 16 (100) n (%) | Participants with any AE ([2]; DDI + rifampicin study): 16 (100) n (%) | Gastrointestinal disorders [2, 10]: 0 n (%) | General disorders and administration site conditions [2, 10]: 1 (6.3) n (%) | Renal and urinary disorders [2, 10]: 16 (100) n (%) | Respiratory, thoracic and mediastinal disorders [2, 10]: 0 n (%) | Skin and subcutaneous tissue disorders [2, 10]: 1 (6.3) n (%) | participants who reported ≥ 1 AE ([2]; DDI with rifampicin): 100% | participants with AE considered as drug-related by the investigator ([2]; DDI with rifampicin): 100%

Structure (SMILES): C[C@@H](Oc1ccc(S(C)(=O)=O)cc1C(=O)N1C[C@@H]2C[C@]2(c2cc(C(F)(F)F)on2)C1)C(F)(F)F [BI 425809]
CL/F, gMean ([3]; BI 425809 25 mg alone, N = 16): 94.6 mL/min | AUC0-168, adjusted gMean ratio T/R (90% CI) [3, 11]: 10.3% and 10.3 (9.3‒11.3) % | AUC0-∞, adjusted gMean ratio T/R (90% CI) [3, 11]: 9.8 (8.8–11.0) % | Cmax, adjusted gMean ratio T/R (90% CI) [3, 11]: 37.4% and 37.4 (33.0‒43.5) % | AUC0-∞, adjusted gMean ([3]; BI 425809 alone (R), inferential analysis): 8.596 µM·h | AUC0-168 ratio ([3]; BI 425809 co-administered with rifampicin relative to BI 425809 alone): 0.10 | AUC(0-t) [3, 12]: 8.22 µM·h | half-life [3, 12]: 33.4 h | AUC(0-inf) [3, 13]: 8.6 µM·h | AUC(0-inf) ([3]; male, human, plasma, oral, adjusted gMean, BI 425809 + rifampicin (T), inferential analysis): 0.846 µM·h | AUC(0-inf) ([3]; male, human, plasma, oral, gMean, BI 425809 25 mg + rifampicin, N = 15): 0.837 µM·h | AUC(0-t) ([3]; male, human, plasma, po, 25 mg): 8.22 µM·h | Cmax ([3]; read-out: Cmax, adjusted gMean, BI 425809 alone (R), inferential analysis): 218 nM | Cmax ([3]; read-out: Cmax, gMean, BI 425809 25 mg alone, N = 16): 218 nM | tolerability [4]: generally well tolerated | Treatment-related AEs [1]: 0 (0) n (%) | Participants with any AE [1]: 6 (37.5) n (%) | Gastrointestinal disorders [1]: 0 n (%) | General disorders and administration site conditions [1]: 1 (6.3) n (%) | Infections and infestations [1]: 3 (18.8) n (%) | Musculoskeletal and connective tissue disorders [1]: 1 (6.3) n (%) | Nervous system disorders [1]: 1 (6.3) n (%) | Vascular disorders [1]: 1 (6.3) n (%) | participants who reported ≥ 1 AE ([1]; DDI with itraconazole): 37.5% | tolerability ([1]; both DDI studies (itraconazole and rifampicin), 25 mg single oral dose): well tolerated | turnover of BI 425809 in human liver microsomes (human liver microsomes): No detectable turnover | inhibition of depletion of BI 425809 by erythromycin (CYP3A): 92.1–100% and > 90% | period of demonstrated analyte stability [5]: 381 days | % In vitro CYP contribution, Depletion (CYP3A5; CYP3A5, depletion of BI 425809): ~4% | depletion of BI 425809 (CYP3A5; rCYP3A5, NADPH, up to 60 min): > 15% | mean increase in cerebrospinal fluid glycine levels [6]: 50% | Participants with Severe AE ([2]; DDI + rifampicin study): 0 (0) n (%) | Treatment-related AEs ([2]; DDI + rifampicin study): 0 (0) n (%) | Participants with any AE ([2]; DDI + rifampicin study): 2 (12.5) n (%) | Gastrointestinal disorders [2, 10]: 0 n (%) | General disorders and administration site conditions [2, 10]: 0 n (%) | Nervous system disorders [2, 10]: 1 (6.3) n (%) | Renal and urinary disorders [2, 10]: 0 n (%) | Respiratory, thoracic and mediastinal disorders [2, 10]: 1 (6.3) n (%) | Skin and subcutaneous tissue disorders [2, 10]: 0 n (%) | participants who reported ≥ 1 AE ([2]; DDI with rifampicin): 12.5% | CL/F, gMean ([7]; BI 425809 25 mg + itraconazole, N = 15): 12.4 mL/min | CL/F, gMean ([7]; BI 425809 25 mg alone, N = 16): 73.3 mL/min | t1/2, gMean ([7]; BI 425809 25 mg alone, N = 16): 45.5 h | AUC0-167, adjusted gMean ratio T/R (90% CI) [7, 14]: 265.3% and 265.3 (240.9‒292.2) % | AUC0-∞, adjusted gMean ratio T/R (90% CI) [7, 14]: 597.0% and 597.0 (514.2‒693.0) % | Cmax, adjusted gMean ratio T/R (90% CI) [7, 14]: 116.1% and 116.1 (108.0‒124.7) % | extrapolated area of AUC0-∞ ([7]; BI 425809 under itraconazole treatment): 56% | AUC(0-t) [7, 12]: 10.2 µM·h | Cmax [7, 12]: 316 nM | AUC(0-inf) ([7]; male, human, plasma, oral, 25 mg, adjusted gMean, BI 425809 alone (R), inferential analysis): 11.1 µM·h | AUC(0-inf) [7, 13]: 11.1 µM·h | AUC(0-inf) ([7]; male, human, plasma, oral, adjusted gMean, BI 425809 + itraconazole (T), inferential analysis): 66.2 µM·h | AUC(0-inf) ([7]; male, human, plasma, oral, gMean, BI 425809 25 mg + itraconazole, N = 15): 65.3 µM·h | AUC(0-t) ([7]; male, human, plasma, po, 25 mg): 10.2 µM·h | Cmax ([7]; read-out: Cmax, adjusted gMean, BI 425809 + itraconazole (T), inferential analysis): 367 nM | increase in Cmax ([7]; with itraconazole versus alone): ~16% | depletion of BI 425809 (CYP3A4 [8]): > 15%

inhibition of formation of BI 425809 metabolites M530 and M544 (CYP3A4 [9]): completely inhibited
Structure (SMILES): CC(=O)N1CCN(c2ccc(OCC3COC(Cn4ccnc4)(c4ccc(Cl)cc4Cl)O3)cc2)CC1 (stereo not shown) [ketoconazole]

Source: paper PMC8752533 (European Journal of Drug Metabolism and Pharmacokinetics, 2021)
